Screening results: PubChem, several laboratories
SF1 activator = activates the human nuclear receptor SF-1; Q13285; CHO-K1 Gal4-SF-1 LBD luciferase reporter; % increase over DMSO SF-1-specific signal; activation, % at 10 µM; 65,000 tested, 1.9% active; AID 522;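 active = activation above the mean activation of all tested compounds plus 3 SD, cut at about 50% in these data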
Target sequence (Q13285 whole entry, looked up, the tested form may be a part): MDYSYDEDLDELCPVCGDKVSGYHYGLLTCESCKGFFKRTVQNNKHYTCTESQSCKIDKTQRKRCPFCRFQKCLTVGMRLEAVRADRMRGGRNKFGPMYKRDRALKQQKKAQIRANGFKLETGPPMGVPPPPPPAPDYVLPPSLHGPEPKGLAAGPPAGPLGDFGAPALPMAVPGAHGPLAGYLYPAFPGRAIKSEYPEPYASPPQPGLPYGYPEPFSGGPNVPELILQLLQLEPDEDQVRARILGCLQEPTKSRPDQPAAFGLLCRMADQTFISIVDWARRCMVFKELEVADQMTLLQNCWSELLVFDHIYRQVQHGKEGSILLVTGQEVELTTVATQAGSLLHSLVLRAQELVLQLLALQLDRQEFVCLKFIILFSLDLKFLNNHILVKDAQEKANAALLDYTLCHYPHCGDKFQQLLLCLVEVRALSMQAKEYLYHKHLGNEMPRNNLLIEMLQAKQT
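Test system: CHO-K1 cells co-transfected with Gal4 DBD–human SF-1 LBD, 5xGal4 luciferase reporter. Quantity: 4,000 cells per well. Compound: 10 µM only. Incubation: compound added 1 h post-seeding, 20 h exposure at 37 °C, 5% CO2. Detection: SteadyLite luciferase luminescence. Replication: one test per compound.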
Hsp90 block = displaces geldanamycin probe from tumor Hsp90. P07900. NCI-N417 lysate Hsp90, Cy3B-geldanamycin FP displacement. inhibition, % at 30 µM. 64,000 tested, 0.35% active. AID 429;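 active = inhibition above 50%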
JNK3 blocker = blocks human JNK3 kinase activity | inhibition, % at 8 µM | purified JNK3 kinase activity, HTS | P53779 | 60,000 tested, 0.61% active; in the data active = inhibition above about 17%
Cdc25B inh = inhibitors of human Cdc25B phosphatase; P30305; AID 368; recombinant Cdc25B, OMFP fluorescence Ex485/Em525; inhibition, %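 (compounds tested at 10 µM final in the well)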; 65,000 tested, 0.1% active; in the data active = inhibition above about 50%
DUSP1 inh = inhibitors of human MKP-1 phosphatase; P28562; recombinant MKP-1, OMFP hydrolysis fluorescence; inhibition, %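 (compounds tested at a single concentration somewhere between 10 and 100 µM)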; 65,000 tested, 0.15% active; AID 374;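 active = inhibition above about 50%, limit read from the data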
RORA act = RORA (human) activation | 65,000 tested, 1.5% active | CHO-K1 Gal4-RORA LBD luciferase reporter, luminescence; percent increase over mock-subtracted basal signal | AID 560 | P35398 | activation, % at 10 µM;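 active = activation above the mean of all tested compounds plus 3 SD, cut at about 49% in these data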
A number is an active result; . = inactive; / = no result shown. Compounds with a hit are over-represented: about 3.4% of the library has one in this group of screens.

SMILES	SF1 activator	Hsp90 block	JNK3 blocker	Cdc25B inh	DUSP1 inh	RORA act
COc1ccc(S(=O)(=O)Nc2ccc(S(=O)(=O)N3CCCCC3)cc2)cc1	.	.	.	.	.	.
Cc1cc2nc(NC3=NCN(Cc4ccc5c(c4)OCO5)CN3)nc(C)c2cc1C	.	.	.	.	.	.
Cc1occc1C(=O)Nc1ccc2c(c1)OCO2	53	.	.	.	.	.
Cc1cc(C(=O)OCC(=O)N2CCN(c3ccccc3)CC2)c2ccccc2n1	.	.	.	.	.	.
COc1cccc(C(=O)Nc2cccc(-c3nnc(-c4ccccc4)o3)c2)c1	92	.	.	.	.	.
Cc1cccc(NC(=O)c2cnc3sccn3c2=O)c1C	.	.	.	.	.	74
COc1ccc(C(=O)Nc2nnc(C(F)(F)F)s2)cc1	57	.	.	.	.	.
CCOC(=O)N1CCC(N2CC34C=CC(O3)C(C(=O)O)C4C2=O)CC1 (configuration not stated)	.	.	.	.	.	.
CCCNS(=O)(=O)c1ccc(NC(=O)c2ccccn2)cc1	.	.	.	.	.	.
COC(=O)c1c(C)cc(C)n2c1nc1ccccc12	.	.	.	.	.	.
O=C(NCCNCC(O)COc1ccc(O)cc1)N1CCOCC1 (configuration not stated)	/	.	/	/	/	/
COc1ccc(NC(=O)c2cc(-c3ccccc3OC)on2)cc1	.	.	.	.	.	49
CCCNC(=O)c1ccc(SC)cc1OC	.	.	.	.	.	.
COc1ccc(NC(=O)c2cc3ccccc3o2)cc1	54	.	.	.	.	53
O=C(Nc1nc(-c2ccccc2)cs1)c1ccc(Br)o1	.	.	.	.	.	.
CN1CCN(Cc2nc3c(c(=O)n(C)c(=O)n3C)n2Cc2ccccc2Cl)CC1	.	.	.	.	.	.
c1ccn2c(SCc3cn4ccsc4n3)nnc2c1	70.7	.	.	.	.	60.6
Cc1cccc(C)c1NC(=O)CSCC(=O)c1ccc(O)c(O)c1	.	.	.	.	.	.
CC1CCC(NC(=O)Cn2ncc3ccccc32)CC1 (configuration not stated)	52.0	.	.	.	.	.
O=C(c1ccccc1)c1nc[nH]c1C(=O)Nc1ccccn1	.	.	18.2	.	.	.
CCOC(=O)CCn1nc(-c2ccccc2)cc1N	.	.	.	.	.	.
O=c1ccc2c(OCCCCc3ccccc3)c3ccoc3cc2o1	/	.	/	/	/	/
CC(=O)N(C)c1nc(-c2ccc(Cl)cc2)cs1	.	.	/	.	.	.
Cc1cc(C)n2nc(Nc3ccccc3)cc2n1	62	/	/	.	.	.
Cc1ccc(S(=O)(=O)NCCN=C(CN2CCCC2)NS(=O)(=O)c2ccc(C)cc2)cc1	.	.	.	.	.	.
SMILES	SF1 activator	Hsp90 block	JNK3 blocker	Cdc25B inh	DUSP1 inh	RORA act
Cc1cc2c(N)cccc2nn1	.	.	.	52.0	.	.
COc1cc(CN/C(C)=C(\C#N)C(N)=O)cc(OC)c1OC	.	.	63	.	.	.
OC1(c2cn(Cc3ccccc3)nn2)CCCCC1	.	.	.	.	.	.
C=CCOc1ccc(CNc2nn[nH]n2)cc1	.	.	.	.	.	.
Cc1ccccc1NC(=O)Cn1cnc2c(oc3ccccc32)c1=O	.	.	/	.	.	.
CCC(=O)Nc1cccc(-c2nc3ccccc3c(=O)o2)c1	.	.	.	.	.	.
CC(=O)Nc1ccc(-c2cc3ccccc3o2)cc1	61	.	.	.	.	.
CCn1c(NCc2c[nH]c3ccccc23)nc2ccccc21	.	.	.	.	.	.
CN(C)c1nc2ccccc2c(N)c1-c1ccccc1	.	.	.	.	.	.
Cc1ccccc1C(=O)Nc1ccc(Cl)cn1	.	.	.	.	.	56.4
O=C(CSc1ncnc2c1oc1ccccc12)c1cccs1	71	.	.	.	.	.
Cc1cc(C)n2nc(C(=O)NCc3ccccc3)cc2n1	.	.	.	.	.	.
O=C(Nc1ccc(-c2nc3cccnc3s2)cc1)c1ccco1	.	.	23	.	.	.
COCCNc1oc(-c2ccc(C)cc2)nc1C#N	60.6	.	.	.	.	.
Cc1c(C(=O)Nc2ccc(Cl)cn2)oc2ccccc12	.	.	.	.	.	.
Cc1cccc(-n2ccnc2SCC(=O)Nc2nccs2)c1	60	.	.	.	.	.
CC(=O)c1cnc2cc(-c3ccccc3)nn2c1C	49.8	.	.	.	.	.
Cc1cc(-c2ccccc2C(=O)O)on1	.	.	.	.	.	.
O=C1C2C3C=CC(C3)C2C(=O)N1CNc1ccc(O)cc1 (configuration not stated)	.	60.9	.	.	.	.
O=C(Nc1cnc2sccn2c1=O)c1ccccc1Cl	52	/	/	.	.	.
CCc1ccccc1Nc1ccc(C(=O)O)cc1N	60	.	.	.	.	.
COc1cc(-n2nnnc2SCC(=O)N2CCN(c3ccc(F)cc3)CC2)c(OC)cc1Cl	.	.	.	.	.	.
Cc1nc(SCc2nc3ccccc3[nH]2)c2oc3ccccc3c2n1	.	.	.	.	.	.
Cc1cc2n(n1)C(c1c[nH]c3ccccc13)Nc1ccccc1-2 (configuration not stated)	.	.	.	.	.	.
CCOC(=O)c1sc(Nc2nc3c(OC)cccc3s2)nc1C	64	.	.	.	.	.
SMILES	SF1 activator	Hsp90 block	JNK3 blocker	Cdc25B inh	DUSP1 inh	RORA act
COC(=O)C1=C(C)N(c2ccc(C(=O)OC)cc2)C(=O)C1	.	.	.	.	.	.
O=C(Nc1ccc(-c2nc3ncccc3o2)cc1)c1ccco1	63	.	.	.	.	.
Cc1cc(C)cc(-n2ccnc2SCC(=O)Nc2nccs2)c1	.	.	.	.	.	.
Cc1ccc(-c2noc(C3CCCN(C(=O)c4ccccc4)C3)n2)o1 (configuration not stated)	.	.	.	.	.	50
Nc1nc2c3ccccc3nc(C3CC3)n2n1	.	.	.	.	.	.
Cc1ccc2cc3cc(C(=O)N4CCCCC4C)oc3nc2c1 (configuration not stated)	64.9	.	.	.	.	.
COCCNc1oc(-c2ccc(Cl)cc2)nc1C#N	.	.	.	.	.	.
Cc1c(C(=O)Nc2cnccn2)oc2ccccc12	56	.	.	.	.	.
CCOC(=O)c1cnc2ccc(Cl)cc2c1N1CCN(C)CC1	.	.	32	.	.	.
